The list is not random: actives were taken first. Their share in the collection is about 1.5%.
CXCR6 inh: inhibitors of human CXCR6 receptor; O00574; CHO-K1 PathHunter CXCR6 beta-arrestin, luminescence; inhibition, % at 20 µM; 360,000 compounds, 0.36% hits; in the data active means inhibition above about 34%, passing the limit was not always enough;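 further: antagonist mode with CXCL16 agonist at 10 nM final; 0% = 10 nM CXCL16 with DMSO and 100% = unstimulated wells without agonist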
CCR6 antagonist: CCR6 (human) receptor antagonism | inhibition, % at 20 µM | P51684 | 340,000 compounds, 0.49% hits | CHO-K1 CCR6 PathHunter beta-arrestin, luminescence, CCL20-stimulated;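 active means compounds whose inhibition of the agonist-driven luminescence signal at 20 µM reaches about 50%, limit read from the data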;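 further: cells stimulated with CCL20 at 14 nM final; plate controls were DMSO with CCL20 for no effect and DMSO without agonist for full effect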
APJ agonist: agonists of human APJ apelin receptor; P35414; CHO-K1 APJ PathHunter beta-arrestin, luminescence; 0% DMSO wells, 100% apelin; activation, % at 20 µM; 330,000 compounds, 0.11% hits;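 active means activation more than six SD over the plate average, tested at 20 µM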;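 further: 0% = DMSO alone and 100% = apelin-13 at 10 nM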
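system = engineered CHO-K1 APJ arrestin reporter cells | input = 1000 cells per well | timing = overnight seeding, 90 min compound at 25 °C, 1 h detection | measured by = enzyme-fragment complementation luminescence | read-out = beta-arrestin recruitment to APJ as agonist activity, luminescent signal | control set = negative DMSO alone, positive Apelin-13 at 10 nM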
EBI2 antag: blocks human EBI2 receptor beta-arrestin signaling | EBI2 beta-arrestin recruitment, luminescence, 7a,25-OHC stimulated | inhibition, % at 5 µM | AID 651636 | 360,000 compounds, 0.81% hits; in the data active means inhibition above about 38%;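 further: enzyme fragment complementation signal reports receptor beta-arrestin coupling in cells; 0% = agonist plus DMSO wells and 100% = wells without agonist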
Target sequence (P32249 whole entry, looked up, the tested form may be a part): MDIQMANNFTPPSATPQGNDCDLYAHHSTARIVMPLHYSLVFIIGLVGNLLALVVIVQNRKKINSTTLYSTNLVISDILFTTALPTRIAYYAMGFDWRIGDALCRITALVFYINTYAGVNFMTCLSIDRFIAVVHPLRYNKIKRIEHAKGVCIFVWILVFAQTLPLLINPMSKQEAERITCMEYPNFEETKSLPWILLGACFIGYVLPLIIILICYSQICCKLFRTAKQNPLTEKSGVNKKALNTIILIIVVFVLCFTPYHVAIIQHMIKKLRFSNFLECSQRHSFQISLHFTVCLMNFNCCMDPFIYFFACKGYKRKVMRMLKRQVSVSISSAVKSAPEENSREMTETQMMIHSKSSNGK
APJ antag: antagonists of human APJ apelin receptor. P35414. inhibition, % at 20 µM. AID 2521. CHO-K1 APJ beta-arrestin complementation, luminescence. 330,000 compounds, 0.32% hits;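 active means inhibition above about 40% at 20 µM, limit read from the data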;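 further: cells challenged with 10 nM apelin-13 agonist together with compound; plate controls were apelin-13 plus DMSO wells for no effect and DMSO wells lacking apelin-13 for full effect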
* hit, by the source's call; . = no result given.

SMILES	CXCR6 inh	CCR6 antagonist	APJ agonist	EBI2 antag	APJ antag
CCC(C)C(=O)N1c2ccccc2C(=C2SC(C(=O)OC)=C(C(=O)OC)S2)C(=S)C1(C)C (configuration not stated)	23	43	-9	52*	39
Cn1c(N=Nc2ccc(N3CCOCC3)cc2)[n+](C)c2ccccc21	54*	63*	.	12	.
N#CCN1CCN(CC(=O)c2ccc(Br)cc2)CC1	0	-1	3	9	-5
COc1cc(/C=C2\SC(=O)N(Cc3ccc(F)cc3)C2=O)cc([N+](=O)[O-])c1O	30	50*	-9	19	27
Oc1c(C(c2ccccn2)N2CCCCC2)cc(Cl)c2cccnc12 (configuration not stated)	26	63*	-8	20	37
N#C/C(=C\c1ccc(-c2ccc(F)cc2)o1)C(=O)Nc1nc(-c2cccs2)cs1	26	55*	-7	19	30
COc1ccc(Cn2c(C3CC3)nc3ccc(NC(=O)c4cccnc4)cc3c2=O)cc1	-9	11	-1	53*	-2
COc1ccc(NC(=O)CSc2nnc(C)n2N)cc1S(=O)(=O)N1CCCCC1	-9	-4	-1	-7	10
CC1=CC(C)(C)Nc2ccc(OC(=O)c3ccco3)cc21	26	52*	-8	2	30
Cn1cnc([N+](=O)[O-])c1S(=O)(=O)Oc1cccc2ccccc12	49*	74*	.	20	.
Cc1ccc(OCCCN2C(=O)C(=O)c3cccc(C)c32)cc1	19	57*	-10	8	38
Cc1cc(C(=O)CSc2nc(N)cc(=O)[nH]2)c(C)n1CC1CCCO1 (configuration not stated)	0	2	-8	3	3
Cn1c(=O)n(C)c2cc([N+](=O)[O-])c(N3CCN(C(=O)c4cccc(F)c4)CC3)cc21	18	22	-5	13	17
COc1ccc(S(=O)(=O)N2CCOC2CNC(=O)C(=O)NCCCN2CCOCC2)cc1OC (configuration not stated)	-9	1	-5	1	6
N/C(=N\OC(=O)c1ccc(Cl)c(Cl)c1)c1ccccn1	-15	-20	10	-19	-103
C=CCSc1nc2ccccc2n1C(=O)/C=C/c1ccc(OC)c(OC)c1	20	22	.	46*	.
Cc1noc(C)c1COc1ccc(C(=O)N2CCN(S(=O)(=O)c3ccc(F)cc3)CC2)cc1	4	7	.	0	.
COc1ccccc1CN(CC(=O)NCc1ccco1)C(=O)CNS(=O)(=O)c1ccc(C)cc1	-4	11	0	-5	7
Nc1c(S(=O)(=O)c2cccs2)c2nc3ccccc3nc2n1/N=C/c1cccc(O)c1	11	-6	4	58*	-3
Cc1ccc2nc(C)c(CN3CCN(c4ccc([N+](=O)[O-])cc4Cl)CC3)n2c1	6	.	3	47*	18
Cc1ccccc1N(CC(=O)NC1CCCC1)C(=O)C1(C)CC(=O)N=C2C=CC=CN21 (configuration not stated)	4	3	-4	1	18
Cc1ccc(-n2c(Cl)c(Cl)nc(Cl)c2=O)cc1	61*	82*	.	52*	.
C=CC[C@@H](CC(=O)N(CCO)Cc1ccccc1)C(=O)N[C@H](COC(=O)[C@@H](CC=C)CC(=O)OC(C)(C)C)C(C)(C)C	12	-1	-8	-5	14
Cc1ccc(Sc2ncccc2NC(=O)c2ccccc2Cl)cc1	-10	15	1	26	-2
c1ccc(N2CCN(c3ccccc3)C2c2cccnc2)cc1	5	15	-5	2	-7
SMILES	CXCR6 inh	CCR6 antagonist	APJ agonist	EBI2 antag	APJ antag
CC1CCN(C(=O)c2ccc3c(c2NCCO)C(=O)c2ccccc2C3=O)CC1	20	25	-1	46*	-1
NC(N)=N/N=C/c1cccc([N+](=O)[O-])c1O	14	19	-4	-8	15
Cc1ccc(-n2c(C)nnc2SCC(=O)NNC(=O)c2ccco2)cc1	32	11	-1	-11	-9
Oc1csc(Cc2nc(-c3ccc(Br)cc3)cs2)n1	5	21	-3	4	-8
CC(C)c1nnc(NC(=O)c2nc(S(=O)(=O)Cc3ccccc3F)ncc2Cl)s1	.	-5	0	.	-4
Cc1ccc2c(c1)-c1c(cnn1CC(=O)NC(C)CCc1ccco1)CO2 (configuration not stated)	12	1	-3	9	18
CN1C(=CC=C2C=C(I)C(=O)C(I)=C2)C(C)(C)c2ccccc21	45*	73*	.	16	.
COC(=O)C1=C(C(=O)OC)SC(=C2C(=S)C(C)(C)N(C(=O)C3CC3)c3ccccc32)S1	34	52*	-12	28	38
COc1ccc(CCN2CC(C(=O)N(C)Cc3ccccn3)CCC2=O)cc1 (configuration not stated)	-5	.	.	9	.
COc1ccc(C(=O)NC(=S)Nc2ccc(N3CCN(C(C)=O)CC3)cc2)cc1[N+](=O)[O-]	30	44	-3	6	13
CCC(=O)OCOc1ccc(/C=C2/CCC(CN(C)C)C2=O)cc1 (configuration not stated)	82*	90*	.	19	.
C=CCN1C(=O)/C(=C/c2ccc(OC(C)=O)c(OCC)c2[N+](=O)[O-])SC1=S	42*	54*	.	-18	.
COc1cccc(-c2csc(N3CCN(C(=O)Nc4ccc(F)cc4)CC3)n2)c1	-13	17	0	7	1
O=C1C(Cl)=C(N2CCCCC2)C(=O)C(Cl)=C1c1cnc(N2CCCCC2)s1	14	70*	7	-16	-16
O=C(Nc1ccccc1)C1=C(c2ccccc2)S(=O)(=O)CCS1(=O)=O	38	51*	.	31	.
CCOC(=O)c1c(NC(=O)COC(=O)Cn2cnc3c2c(=O)n(C)c(=O)n3C)sc(C)c1CC	-4	14	12	19	-1
O=C(CN1CC(c2ccccc2)CC1=O)N/N=C/c1cc(Br)ccc1O (configuration not stated)	-14	-12	4	-14	-16
COc1ccc(Nc2cc(C)nc3ccccc23)cc1	-1	-1	-2	-6	0
Cc1ccc(OCC(=O)N2CCN(c3ccc([N+](=O)[O-])c(N4CCOCC4)c3)CC2)cc1	4	14	-8	56*	5
Cc1oc(C(C)(C)C)cc1C(=O)N1CCN(c2ncccc2C(F)(F)F)CC1	7	0	3	14	1
CC(=O)N(C1=C(Cl)C(=O)c2ccccc2C1=O)C1CCCCC1	40*	115*	8	8	-10
NC(CCC(=O)NC(CS)C(=O)NCC(=O)O)C(=O)O (configuration not stated)	2	-4	.	-4	.
COc1cc(NC(=O)CSc2nc3c(c(=O)n(C)c(=O)n3C)n2C)cc(OC)c1	-1	-2	-2	-16	5
COc1cc(N(C)C)ccc1C=c1c2ccccc2n2c1cc(-c1ccccc1)[n+]2C	60*	65*	.	32	.
C/C(=N/NC(=O)CNc1ccc(C)cc1)c1ccc(Cl)cc1	-11	-8	0	18	8
CC(=O)Nc1ccc(Nc2c3c4c(cccc4n(C)c2=O)C(=O)c2ccccc2-3)cc1	26	52*	-1	13	21
Cc1cc(NC(=O)CC2CCCC2)n(-c2nc3ccccc3[nH]2)n1	31	22	-1	5	14
